The list is not random: actives were taken first. Their share in the collection is about 1.5%.
CXCR6 inh = blocks human CXCR6 beta-arrestin recruitment | inhibition, % at 20 µM | O00574 | CHO-K1 PathHunter CXCR6 beta-arrestin, luminescence | 360,000 compounds, 0.36% hits; in the data active means inhibition above about 34%, passing the limit was not always enough;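 further: antagonist mode with CXCL16 agonist at 10 nM final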
EBI2 antag = EBI2 (human) antagonism; P32249; EBI2 beta-arrestin recruitment, luminescence, 7a,25-OHC stimulated; inhibition, % at 5 µM; 360,000 compounds, 0.81% hits; AID 651636; in the data active means inhibition above about 38%;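 further: enzyme fragment complementation signal reports receptor beta-arrestin coupling in cells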
APJ antagonist = APJ receptor antagonism; inhibition, % at 20 µM; P35414; 330,000 compounds, 0.32% hits; AID 2521; CHO-K1 APJ beta-arrestin complementation, luminescence;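 active means inhibition above about 40% at 20 µM, limit read from the data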;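 further: cells challenged with 10 nM apelin-13 agonist together with compound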
CCR6 antag = CCR6 (human) receptor antagonism | P51684 | CHO-K1 CCR6 PathHunter beta-arrestin, luminescence, CCL20-stimulated | inhibition, % at 20 µM | 340,000 compounds, 0.49% hits | AID 493098;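 active means compounds whose inhibition of the agonist-driven luminescence signal at 20 µM reaches about 50%, limit read from the data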;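 further: cells stimulated with CCL20 at 14 nM final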
Target sequence (P51684 whole entry, looked up): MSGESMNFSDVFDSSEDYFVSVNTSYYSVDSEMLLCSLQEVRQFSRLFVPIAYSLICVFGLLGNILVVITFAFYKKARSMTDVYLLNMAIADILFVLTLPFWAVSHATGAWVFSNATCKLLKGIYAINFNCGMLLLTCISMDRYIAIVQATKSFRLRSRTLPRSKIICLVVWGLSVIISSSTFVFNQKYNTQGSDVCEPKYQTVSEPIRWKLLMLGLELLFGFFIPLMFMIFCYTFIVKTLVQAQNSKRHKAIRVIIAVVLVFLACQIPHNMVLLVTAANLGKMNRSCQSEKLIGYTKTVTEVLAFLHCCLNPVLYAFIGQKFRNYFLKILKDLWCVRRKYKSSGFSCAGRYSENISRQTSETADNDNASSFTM
APJ agonist = activates the human apelin receptor APJ; P35414; CHO-K1 APJ PathHunter beta-arrestin, luminescence; 0% DMSO wells, 100% apelin; activation, % at 20 µM; 330,000 compounds, 0.11% hits; AID 2520;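 active means activation more than six SD over the plate average, tested at 20 µM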
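Material: engineered CHO-K1 APJ arrestin reporter cells; amount: 1000 CHO-K1 reporter cells seeded per well; incubation: compound stimulation 90 min at 25 °C, detection 60 min; signal: luminescent beta-gal fragment complementation, chemiluminescent substrate; read-out basis: APJ agonist activity; controls: DMSO-only wells as negative, 10 nM Apelin-13 as positive control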
EBI2 antag conf = confirmation of human EBI2 receptor antagonists | shares compounds with EBI2 antag | EBI2 beta-arrestin luminescence, 7a,25-OHC antagonism | inhibition, % at 5 µM | 2,400 compounds, 29% hits;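 active means inhibition of at least 50%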
EBI2 ag = activates EBI2, counter-screen for EBI2 antagonists; EBI2-expressing cells, agonist mode, luminescence, 60 min; 0% vehicle, 100% 7α,25-dihydroxycholesterol control; shares compounds with EBI2 antag; activation, % at 5 µM; 2,400 tested, under 10 active;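 active means activation of at least 50%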
bGal cs = inhibits E. coli beta-galactosidase, counter-screen for EBI2 antagonists; shares compounds with EBI2 antag; purified beta-galactosidase, luminescent Galacton Star, 15 min; inhibition, % at 5 µM; 2,400 compounds, 1% hits; AID 652176;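 active means replicate-average signal at least 3 plate SD below neutral wells, shown as high inhibition, flagging enzyme-inhibiting false positives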;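 further: higher means stronger loss of beta-gal luminescence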
Hits are given with their value.

For CN(C)c1ccnc2sc3c(SCc4ccc(Cl)cc4)ncnc3c12 the results were CXCR6 inh inactive, EBI2 antag 54, APJ antagonist inactive, CCR6 antag inactive, APJ agonist inactive, EBI2 antag conf inactive, EBI2 ag inactive and bGal cs inactive.
Screening COC(=O)c1ccc(C2C(Oc3ccc(OC)cc3)C(=O)N2CCc2ccc(F)cc2)cc1 (stereo not drawn) returned CXCR6 inh inactive, EBI2 antag 42, APJ antagonist inactive, CCR6 antag inactive, APJ agonist inactive, EBI2 antag conf inactive, EBI2 ag inactive and bGal cs inactive.
COc1cc(-c2nnc(SCc3c(F)cccc3Cl)o2)cc(OC)c1OC was read as CXCR6 inh inactive, EBI2 antag 42, APJ antagonist inactive, CCR6 antag inactive, APJ agonist inactive, EBI2 antag conf inactive, EBI2 ag inactive and bGal cs inactive.
`CC(C)(C)c1sc(N)nc1-c1ccccc1` gave CXCR6 inh inactive, EBI2 antag inactive, APJ antagonist inactive, CCR6 antag inactive and APJ agonist inactive.
For O=C1c2cccc3c([N+](=O)[O-])ccc(c23)C(=O)N1CCc1ccccn1 the results were CXCR6 inh inactive, EBI2 antag 75, APJ antagonist inactive, CCR6 antag inactive, APJ agonist inactive, EBI2 antag conf inactive, EBI2 ag inactive and bGal cs inactive.
For OC(COc1ccc(Br)cc1)Cn1ccnc1 (stereo not drawn) the results were CXCR6 inh inactive, EBI2 antag inactive, APJ antagonist inactive, CCR6 antag inactive and APJ agonist inactive.
Cc1ccccc1Oc1nc2c(C)cccn2c(=O)c1/C=C(\C#N)C(=O)Nc1c(C)n(C)n(-c2ccccc2)c1=O was read as CXCR6 inh inactive, EBI2 antag 65, APJ antagonist inactive, CCR6 antag inactive, APJ agonist inactive, EBI2 antag conf 61, EBI2 ag inactive and bGal cs inactive.
O=C(CN1CCN(Cc2ccccc2)CC1)N/N=C/c1ccc(Br)s1 was read as CXCR6 inh inactive, EBI2 antag 44, APJ antagonist inactive, CCR6 antag inactive, APJ agonist inactive, EBI2 antag conf inactive, EBI2 ag inactive and bGal cs inactive.
For O=C(Cc1ccccc1)N1CCC(c2ccccc2)C1 (stereo not drawn) the results were CXCR6 inh inactive, EBI2 antag inactive, APJ antagonist inactive, CCR6 antag inactive and APJ agonist inactive.
COc1cc(C(=O)NC(=S)N(CCC#N)Cc2cccnc2)cc(OC)c1OC was read as CXCR6 inh inactive, EBI2 antag inactive, APJ antagonist inactive, CCR6 antag inactive and APJ agonist inactive.
`Cc1ccc(C)c(S(=O)(=O)N2CCN(CC(=O)Nc3ccc4c(c3)CCC4)CC2)c1` gave CXCR6 inh inactive, EBI2 antag 47, APJ antagonist inactive, CCR6 antag inactive, APJ agonist inactive, EBI2 antag conf inactive, EBI2 ag inactive and bGal cs inactive.
Screening Cc1ccc(C)c(N/C=C(\C#N)c2nc3ccccc3o2)c1 returned CXCR6 inh inactive, EBI2 antag inactive, APJ antagonist inactive, CCR6 antag inactive and APJ agonist inactive.
For CCCN1CCN(C(=O)c2ccc3[nH]c(C)c(C)c3c2)CC1 the results were CXCR6 inh inactive, EBI2 antag 73, EBI2 antag conf inactive, EBI2 ag inactive and bGal cs inactive.
Screening COc1cc2nc(C3CCC3)nc(N3CCN(c4ccccc4OC)CC3)c2cc1OC returned CXCR6 inh inactive, EBI2 antag 46, APJ antagonist inactive, CCR6 antag inactive, APJ agonist inactive, EBI2 antag conf inactive, EBI2 ag inactive and bGal cs inactive.
For CN1CCN(C(=O)c2ccc(CN3CCOCC3)cc2)CC1 the results were CXCR6 inh inactive, EBI2 antag inactive, APJ antagonist inactive, CCR6 antag inactive and APJ agonist inactive.

High-throughput results (PubChem)
